Assay results taken from ChEMBL document CHEMBL4393705, “New chalcone-sulfonamide hybrids exhibiting anticancer and antituberculosis activity” (Eur J Med Chem, 2019).
Converted amounts (≈) assume the structure as drawn.

Tests used:
Staphylococcus aureus = assay: Antibacterial activity against Staphylococcus aureus measured every 120 mins for 36 hrs by LB broth two-fold serial dilution method; type: functional
Outline: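 Panel of 12 laboratory and clinical S. aureus strains with varied drug-susceptibility patterns. Compounds were two-fold serially diluted in LB broth from a maximum of 32 mg/L. Growth was followed by OD600 every 120 min for 36 h. Vancomycin was the positive control, and runs were in duplicate.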

NIH3T3 = assay: Cytotoxicity against mouse 3T3 cells assessed as cell viability measured after 48 hrs by MTT assay; type: cell-based; settings: nih3t3, 48 h
Outline: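 3T3 fibroblasts in DMEM with 10% FBS and penicillin-streptomycin, seeded at 10^4 cells/well 24 h prior. Exposed 48 h to two-fold serial dilutions from a 100 mg/mL DMSO stock. MTT (5 mg/mL in PBS) added for 1.5 h, formazan dissolved in DMSO, read at 530 nm. Duplicate runs on different days. Value interpolated between DMSO (100%) and cycloheximide (0%) controls.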

[1] = tested on: Mycobacterium tuberculosis; assay: Antitubercular activity against Mycobacterium tuberculosis H37Rv ATCC27294 measured after 2-3 weeks by agar dilution SPOTi assay; type: functional; settings: H37Rv ATCC 27294
Outline: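 Agar dilution SPOTi on Middlebrook 7H10 with 0.5% glycerol and 10% OADC. Final compound levels 50, 20, 10, 5, 2 mg/L, added from DMSO dilutions. 2 µL of a 10^6 CFU/mL inoculum from a 4-week Löwenstein-Jensen culture spotted per well, incubated 2-3 weeks at 37°C. MIC is the lowest concentration with no visible growth. Repeated on a separate day; isoniazid was the reference.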

[2] = tested on: Mycolicibacterium smegmatis; assay: Antibacterial activity against Mycobacterium smegmatis MC2 155 measured after 48 hrs by agar dilution SPOTi assay; type: functional; settings: MC2 155, 48 h
Outline: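 SPOTi agar dilution on Middlebrook 7H10 without OADC. Cells were passaged in Middlebrook 7H9 and then spotted. Compounds were tested at 100, 50, 20, 10 and 5 mg/L, with kanamycin as positive control. Plates were incubated 48 h at 37°C. MIC was taken as the lowest concentration with no visible growth.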

K562 = assay: Anticancer activity against human K562 cells assessed as tumour cell growth at 10 uM after 48 hrs by SRB assay relative to control; type: functional
Outline: (§1)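 NCI 60-line primary screen at a single 10 μM dose in RPMI-1640 with 5% FBS and 2 mM L-glutamine. Cells were preincubated 24 h at 37 °C in 5% CO₂, with time-zero plates fixed with TCA. Compounds (DMSO, diluted in gentamicin medium) were incubated 48 h, then cells TCA-fixed and stained with 0.4% SRB (A515). Growth percent was derived from time-zero, control and treated absorbances.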

HCT-116 = assay: Anticancer activity against human HCT116 cells assessed as tumour cell growth at 10 uM after 48 hrs by SRB assay relative to control; type: functional; outline: as §1
[3] = Selectivity index, ratio of LC50 for mouse 3T3 cells to MIC for Mycobacterium tuberculosis H37Rv ATCC27294; type: toxicity; settings: read-out: Selectivity Index
HL-60 = assay: Anticancer activity against human HL60 cells assessed as tumour cell growth at 10 uM after 48 hrs by SRB assay relative to control; type: functional; outline: as §1
SR = assay: Anticancer activity against human SR cells assessed as tumour cell growth at 10 uM after 48 hrs by SRB assay relative to control; type: functional; outline: as §1
M14 = assay: Anticancer activity against human M14 cells assessed as tumour cell growth at 10 uM after 48 hrs by SRB assay relative to control; type: functional; outline: as §1

| Compound | MIC (Staphylococcus aureus) | LC50 (NIH3T3) | MIC [1] | MIC [2] | Activity (K562) | Activity (HCT-116) | selectivity ratio [3] | Activity (HL-60) | Activity (SR) | Activity (M14) |
| --- | --- | --- | --- | --- | --- | --- | --- | --- | --- | --- |
| COc1ccc(C(=O)/C=C/c2cc(OC)c(OC)c(OC)c2)cc1S(=O)(=O)Nc1c(N)nc(SC)[nH]c1=O | > 57 µM | 2.1 µM | > 89 µM | > 175 µM | – | – | – | – | – | – |
| COc1ccc(C(=O)/C=C/c2ccc(C)cc2)cc1S(=O)(=O)Nc1c(N)nc(SC)[nH]c1=O | > 57 µM | 7.2 µM | 41 µM (≈ 19.9 µg/mL) | > 175 µM | 38.79% | 10.78% | 0.18 | – | – | – |
| COc1ccc(C(=O)/C=C/c2ccccc2)cc1S(N)(=O)=O | > 57 µM | 7.7 µM | 16 µM (≈ 5.08 µg/mL) | > 175 µM | 7.9% | – | 0.48 | – | – | – |
| COc1ccc(C(C)=O)cc1S(N)(=O)=O | > 57 µM | > 2700 µM | > 218 µM | > 175 µM | – | – | – | 74.74% | – | – |
| COc1ccc(C(=O)/C=C/c2ccc3c(c2)OCO3)cc1S(N)(=O)=O | > 57 µM | 132 µM | > 138 µM | > 175 µM | 44.59% | 19.22% | – | – | – | – |
| COc1ccc(C(=O)/C=C/c2ccccc2)cc1S(=O)(=O)Nc1c(N)nc(SC)[nH]c1=O | > 57 µM | 17 µM | 42 µM (≈ 19.8 µg/mL) | > 175 µM | 35.63% | 35.18% | 0.4 | – | – | – |
| COc1ccc(/C=C/C(=O)c2ccc(OC)c(S(=O)(=O)Nc3c(N)nc(SC)[nH]c3=O)c2)cc1 | > 57 µM | 6.5 µM | > 100 µM | > 175 µM | 54.26% | 24.01% | – | – | – | – |
| COc1ccc(C(=O)/C=C/c2ccc3c(c2)OCO3)cc1S(=O)(=O)Nc1c(N)nc(SC)[nH]c1=O | > 57 µM | 7.1 µM | > 97 µM | > 175 µM | 53.79% | 18.36% | – | – | – | – |
| COc1ccc(/C=C/C(=O)c2ccc(OC)c(S(N)(=O)=O)c2)cc1 | > 57 µM | 96 µM | > 144 µM | > 175 µM | 38.78% | – | – | – | 28.1% | – |
| C[C@@H]1C[C@@H]([C@H](O)CC2CC(=O)NC(=O)C2)C(=O)[C@@H](C)C1 [CYCLOHEXIMIDE] | – | < 2.2 µM | – | – | – | – | – | – | – | – |
| NNC(=O)c1ccncc1 [ISONIAZID] | – | – | 0.36 µM (≈ 0.0494 µg/mL) | – | – | – | – | – | – | – |
| COc1ccc(C(=O)/C=C/c2ccc(C)cc2)cc1S(N)(=O)=O | > 57 µM | 4.3 µM | 30 µM (≈ 9.94 µg/mL) | > 175 µM | 3.04% | – | 0.14 | – | – | – |
| COc1ccc(C(C)=O)cc1S(=O)(=O)Nc1c(N)nc(SC)[nH]c1=O | > 57 µM | > 1600 µM | > 130 µM | > 175 µM | – | – | – | – | – | 94.85% |
| COc1ccc(C(=O)/C=C/c2cc(OC)c(OC)c(OC)c2)cc1S(N)(=O)=O | > 57 µM | 2.4 µM | > 123 µM | > 175 µM | – | – | – | – | – | – |
